Results: ChEMBL document CHEMBL1131001, “Syntheses and anticholinesterase activities of (3aS)-N1, N8-bisnorphenserine, (3aS)-N1,N8-bisnorphysostigmine, their antipodal isomers, and other potential metabolites of phenserine” (J Med Chem, 1998)

Columns and labels:
Cholinesterase [1] = molecular target: T1, Cholinesterase (Homo sapiens, UniProt P06276); experiment: Anticholinesterase activity against plasma Butyrylcholinesterase (BChE) in humans.; format: cell-free
Acetylcholinesterase [2] = molecular target: T2, Acetylcholinesterase (Homo sapiens, UniProt P22303); experiment: Anticholinesterase activity against erythrocyte acetylcholinesterase (AChE) in humans.
Method in brief: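 Human red blood cells, freshly collected, were washed five times in isotonic saline, lysed in 0.1 M Na3PO4 pH 7.4 with 0.5% Triton-X, and diluted 1:200. Compounds in half-log dilutions from 0.3 nM were preincubated with enzyme for 30 min at room temperature in pH 8.0 phosphate.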

Cholinesterase [3] = molecular target: T1, Cholinesterase; experiment: Anticholinesterase activity against plasma Butyrylcholinesterase (BChE) in humans.(no detectable activity at 3*10e-5 M); format: cell-free
Acetylcholinesterase [4] = molecular target: T2, Acetylcholinesterase; experiment: Anticholinesterase activity against erythrocyte acetylcholinesterase (AChE) in humans.(no detectable activity at 3*10e-5 M)

T2 sequence (P22303 whole entry): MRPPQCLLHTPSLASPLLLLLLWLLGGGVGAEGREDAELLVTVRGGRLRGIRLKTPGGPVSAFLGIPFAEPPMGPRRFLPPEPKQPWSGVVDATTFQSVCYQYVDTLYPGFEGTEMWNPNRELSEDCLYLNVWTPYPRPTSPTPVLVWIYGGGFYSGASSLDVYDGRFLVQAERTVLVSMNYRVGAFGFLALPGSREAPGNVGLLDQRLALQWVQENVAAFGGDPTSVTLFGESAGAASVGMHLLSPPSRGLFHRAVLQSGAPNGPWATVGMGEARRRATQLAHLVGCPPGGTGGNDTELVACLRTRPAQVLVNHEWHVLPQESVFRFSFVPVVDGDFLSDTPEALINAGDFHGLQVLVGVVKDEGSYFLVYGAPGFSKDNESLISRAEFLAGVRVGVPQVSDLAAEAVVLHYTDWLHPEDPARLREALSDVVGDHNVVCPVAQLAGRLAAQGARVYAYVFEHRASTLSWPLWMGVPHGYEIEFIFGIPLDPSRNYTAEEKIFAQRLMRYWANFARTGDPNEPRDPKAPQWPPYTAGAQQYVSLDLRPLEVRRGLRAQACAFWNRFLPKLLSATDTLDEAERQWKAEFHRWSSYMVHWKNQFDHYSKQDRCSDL
T1 sequence (P06276 whole entry): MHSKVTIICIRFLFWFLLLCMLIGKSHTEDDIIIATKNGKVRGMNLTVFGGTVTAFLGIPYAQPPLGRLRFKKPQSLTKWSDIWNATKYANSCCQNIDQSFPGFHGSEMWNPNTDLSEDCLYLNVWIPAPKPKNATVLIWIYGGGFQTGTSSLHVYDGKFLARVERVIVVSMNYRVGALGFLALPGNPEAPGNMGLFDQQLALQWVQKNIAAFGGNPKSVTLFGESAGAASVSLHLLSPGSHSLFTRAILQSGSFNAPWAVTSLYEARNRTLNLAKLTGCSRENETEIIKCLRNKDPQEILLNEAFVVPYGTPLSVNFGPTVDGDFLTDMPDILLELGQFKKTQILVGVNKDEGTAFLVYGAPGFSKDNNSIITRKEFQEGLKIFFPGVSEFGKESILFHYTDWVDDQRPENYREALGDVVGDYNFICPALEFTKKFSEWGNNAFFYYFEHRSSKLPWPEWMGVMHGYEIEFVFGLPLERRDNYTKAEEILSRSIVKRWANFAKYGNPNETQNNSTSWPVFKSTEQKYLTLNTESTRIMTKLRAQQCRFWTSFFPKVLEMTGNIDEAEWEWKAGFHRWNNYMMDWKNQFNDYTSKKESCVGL

SMILES | IC50 (Cholinesterase [1]) [nM] | IC50 (Acetylcholinesterase [2]) [nM] | IC50 (Cholinesterase [3]) | IC50 (Acetylcholinesterase [4])
C[C@]12CCNC1Nc1ccc(OC(=O)Nc3ccccc3)cc12 (stereo not given in full) | 952 | 231 |  | 
CNC(=O)Oc1ccc2c(c1)[C@]1(C)CCNC1N2 (stereo not given in full) | 2.4 | 10.9 |  | 
CN1CC[C@@]2(C)c3cc(O)ccc3N(C)[C@@H]12 |  |  | No detectable activity | No detectable activity
CN1CC[C@@]2(C)C3=CC(=O)C(=O)C=C3N(C)C12 (stereo not given in full) |  |  | No detectable activity | No detectable activity
C[C@]12CCN(Cc3ccccc3)C1N(Cc1ccccc1)c1ccc(OC(=O)Nc3ccccc3)cc12 (stereo not given in full) |  |  | No detectable activity | No detectable activity
C[C@@]12CCNC1Nc1ccc(OC(=O)Nc3ccccc3)cc12 (stereo not given in full) | 897 |  |  | 
CNC(=O)Oc1ccc2c(c1)[C@@]1(C)CCN(Cc3ccccc3)C1N2Cc1ccccc1 (stereo not given in full) | 776 | 3560 |  | 
CNC(=O)Oc1ccc2c(c1)[C@@]1(C)CCNC1N2 (stereo not given in full) | 237 | 1490 |  | 
CNC(=O)Oc1ccc2c(c1)[C@]1(C)CCN(Cc3ccccc3)C1N2Cc1ccccc1 (stereo not given in full) | 8.1 | 1090 |  | 
CN1c2ccc(OC(=O)Nc3ccccc3)cc2[C@]2(C)CCNC12 (stereo not given in full) | 612 |  |  | 
C[C@@]12CCN(Cc3ccccc3)C1N(Cc1ccccc1)c1ccc(OC(=O)Nc3ccccc3)cc12 (single isomer, unassigned; (-)) | 513 | 41100 |  | 
